Data taken from publication PMC10968941 (International Journal of Nanomedicine, 2024).

How the values were obtained:
Caco-2 cells = experiment: Caco-2 permeability assay; type: in vitro ADME, human; settings: Caco-2 Transwell, apical to basolateral, RP-HPLC
Summary of the method: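 Caco-2 cells seeded at 1 × 10^5 cells/well on 0.4 µm Transwell membranes and grown to a monolayer checked by TEER. Medium replaced with HBSS before dosing.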

[1] = target: pepsin from porcine stomach mucosa (Sus scrofa, UniProt P00791); experiment: Stability test in simulated gastric fluid; type: in vitro ADME; settings: 37°C; for Degradation in simulated gastric fluid with pepsin: up to 120 min
Chain of pepsin from porcine stomach mucosa (P00791 60-385): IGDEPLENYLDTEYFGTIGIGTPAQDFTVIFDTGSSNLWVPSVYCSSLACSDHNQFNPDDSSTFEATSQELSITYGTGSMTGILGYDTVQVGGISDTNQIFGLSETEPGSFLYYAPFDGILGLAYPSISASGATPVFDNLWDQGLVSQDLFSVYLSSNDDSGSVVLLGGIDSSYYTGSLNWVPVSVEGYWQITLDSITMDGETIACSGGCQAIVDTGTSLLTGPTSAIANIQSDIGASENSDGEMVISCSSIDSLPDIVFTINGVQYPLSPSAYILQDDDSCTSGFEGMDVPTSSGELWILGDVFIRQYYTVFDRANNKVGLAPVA
Summary of the method: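 Simulated gastric fluid: 200 mg NaCl and 64 mg porcine pepsin in 100 mL water plus 0.7 mL HCl, pH 1.2. Peptide (10 mg/mL in 0.1 M ammonium bicarbonate, 0.1 mL) mixed with 0.9 mL SGF at 37°C. Sampled at 0, 5, 15, 30, 60 and 120 min; quenched with 0.2 M NaOH; analysed by RP-HPLC. PEG 200, 400, 1000 or 4000 tested at 0%, 20% and 40% in SGF.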

CCCCCCCCCCCCCCCC(=O)N[C@@H](CCC(=O)NCCCC[C@H](NC(=O)[C@H](C)NC(=O)[C@H](C)NC(=O)[C@H](CCC(N)=O)NC(=O)CNC(=O)[C@H](CCC(=O)O)NC(=O)[C@H](CC(C)C)NC(=O)[C@H](Cc1ccc(O)cc1)NC(=O)[C@H](CO)NC(=O)[C@H](CO)NC(=O)[C@@H](NC(=O)[C@H](CC(=O)O)NC(=O)[C@H](CO)NC(=O)[C@@H](NC(=O)[C@H](Cc1ccccc1)NC(=O)[C@@H](NC(=O)CNC(=O)[C@H](CCC(=O)O)NC(=O)[C@H](C)NC(=O)[C@@H](N)Cc1cnc[nH]1)[C@@H](C)O)[C@@H](C)O)C(C)C)C(=O)N[C@@H](CCC(=O)O)C(=O)N[C@@H](Cc1ccccc1)C(=O)N[C@H](C(=O)N[C@@H](C)C(=O)N[C@@H](Cc1c[nH]c2ccccc12)C(=O)N[C@@H](CC(C)C)C(=O)N[C@H](C(=O)N[C@@H](CCCNC(=N)N)C(=O)NCC(=O)N[C@@H](CCCNC(=N)N)C(=O)NCC(=O)O)C(C)C)[C@@H](C)CC)C(=O)O [LG, liraglutide]
LG at the basolateral side after 2 h treatment (Caco-2 cells): undetected | Degradation in simulated gastric fluid with pepsin ([1]; SGF pH 1.2 with pepsin): rapid degradation | Degradation in simulated gastric fluid with pepsin ([1]; SGF pH 1.2 with pepsin, listed as free LG): fully degraded | Degradation in simulated gastric fluid in the absence of pepsin ([1]; SGF pH 1.2 without pepsin): degradation was not observed | Time to entire degradation in simulated gastric fluid, LG with PEG 1000 ([1]; formulation containing PEG 1000, SGF pH 1.2 with pepsin): ≤ 60 min | Time to entire degradation in simulated gastric fluid, LG with PEG 4000 ([1]; formulation containing PEG 4000, SGF pH 1.2 with pepsin): ≤ 60 min
